Screens deposited in PubChem by several laboratories.
A selection: hits, their analogues and other compounds. The true share with any hit is near 3%.
hiPSC survival = enhancers of human iPSC single-cell survival; hiPSC single-cell survival, ATPlite luminescence; 100% = ROCK inhibitor wells, 0% = DMSO; survival enhancement, % at 20 µM; 0.044% of 360,000 active; AID 602274; in the data active = survival enhancement above about 18%;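 also: cells exposed to compounds for 16 hours before the ATP read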
MPTP block = permeability transition pore inhibition; inhibition, % at 10 µM; 1.4% of 360,000 active; isolated mouse mitochondria, Ca2+ swelling absorbance, 30 min;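 active = inhibition of 50% or more, scaled per plate between neutral and stimulator controls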;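 also: 0% = DMSO wells given calcium and 100% = 1 mM EGTA wells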
Apaf1 inhib = inhibitors of human Apaf-1 apoptosome | inhibition, % at 20 µM | O14727 | AID 489030 | 0.71% of 330,000 active | reconstituted apoptosome caspase-3 activity, DEVD-Rh110 fluorescence; active = inhibition of at least 40% at 20 µM;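 also: plate controls were DMSO wells for no effect and DEVD-CHO caspase inhibitor wells for full effect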
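detection = Rh110 fluorescence intensity | test system = biochemical Apaf-1 apoptosome reconstitution | also added = cytochrome c and DEVD-Rh110 substrate | schedule = 30 min plus 50 min, RT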
Granule exo inh = blocks lytic granule exocytosis | TALL-104 LAMP-1 surface exposure, flow cytometry; cells stimulated with thapsigargin and PMA | inhibition, % at 10 µM | 0.66% of 360,000 active;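 active = inhibition above about 55%, limit read from the data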
UBC13 polyUb = blocks human UBC13 polyubiquitin chain formation; 0.47% of 330,000 active; inhibition, % at 20 µM; P61088; TR-FRET; in the data active = inhibition above about 45%, passing the limit was not always enough
Target sequence (P61088 whole entry, looked up): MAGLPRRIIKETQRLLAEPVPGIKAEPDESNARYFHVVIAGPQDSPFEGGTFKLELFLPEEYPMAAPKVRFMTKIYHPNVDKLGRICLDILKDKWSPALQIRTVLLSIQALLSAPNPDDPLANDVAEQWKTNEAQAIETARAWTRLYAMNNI
MIN6 prolif = MIN6 beta-cell proliferation induction; MIN6 cells proliferation, ATPlite luminescence, 48 h; cells starved in 0.2% serum; 100% = growth in 10% serum; proliferation, % at 10 µM; 0.29% of 330,000 active; AID 2380;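 active = compounds whose signal lies at least 3.5 SD above the mean of all wells on their plate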;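 also: 0% = DMSO-treated cells in low-serum medium and 100% = 10% serum control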
Casp3 UBC13 ctr = counter-screen for UBC13 inhibitors: human caspase-3 inhibition; shares compounds with UBC13 polyUb; Recombinant caspase-3, Caspase-Glo 3/7 luminescence, 60 min; AID 488856; inhibition, % at 20 µM; 4% of 1,400 active;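 active = mean inhibition across replicates above about 26%, limit read from the data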;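 also: plate controls were DMSO with caspase-3 for no effect and DMSO wells lacking enzyme for full effect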
Target sequence (P42574 whole entry, looked up): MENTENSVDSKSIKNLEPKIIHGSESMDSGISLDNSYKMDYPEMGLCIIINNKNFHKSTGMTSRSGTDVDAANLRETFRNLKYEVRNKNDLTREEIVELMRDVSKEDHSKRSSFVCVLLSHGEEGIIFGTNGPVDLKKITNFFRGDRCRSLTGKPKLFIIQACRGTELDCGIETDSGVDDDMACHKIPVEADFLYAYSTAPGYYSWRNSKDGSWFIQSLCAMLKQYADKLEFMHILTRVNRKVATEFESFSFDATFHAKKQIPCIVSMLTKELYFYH
UBC13 conf = confirmation of human UBC13 polyubiquitin inhibitors. AID 488859. inhibition, % at 10 µM. shares compounds with UBC13 polyUb. UBC13 polyubiquitination, TR-FRET, biochemical. 68% of 1,400 active; in the data active = inhibition above about 45%
Apaf-1 inh conf = confirmation of Apaf-1 inhibitors | inhibition, % at 20 µM | 25% of 1,800 active | AID 504614 | shares compounds with Apaf1 inhib | reconstituted apoptosome, caspase-3 DEVD-Rh110 fluorescence;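 active = mean inhibition of at least 40% at 20 µM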;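 also: plate controls were DMSO wells for no effect and DEVD-CHO caspase inhibitor control wells for full effect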
Rh110 quench = Rh110 signal interference in Apaf-1 inhibitor counter-screen; shares compounds with Apaf1 inhib; Rh110 fluorescence interference, quenched caspase reaction; activation (fluorescence interference), % at 20 µM; 1,800 tested, under 10 active;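 active = signal rise of 40% or more at 20 µM, treated as a fluorescence artifact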
An asterisk follows results filed as active.

For CCC(C)(C)c1ccc(OCCCC[n+]2ccc(C)cc2)c(C(C)(C)CC)c1 the results were Apaf1 inhib 48*, UBC13 polyUb 69*, MIN6 prolif -6, Casp3 UBC13 ctr -2, UBC13 conf 99*, Apaf-1 inh conf 29 and Rh110 quench 20.
Screening O=C1CC(c2cc(-c3ccccc3)no2)C1 returned hiPSC survival -1, MPTP block -2, Apaf1 inhib -4, Granule exo inh 10, UBC13 polyUb 1 and MIN6 prolif 0.
`O=C(c1ccc(NS(=O)(=O)c2ccc(F)cc2)cc1)N1CCC1` gave hiPSC survival 0, MPTP block -1, Apaf1 inhib 8, Granule exo inh 2, UBC13 polyUb -2 and MIN6 prolif -5.
`CC(O)(c1ccc(F)c(F)c1)c1nc(-c2ccccc2)cs1` (configuration not stated) gave hiPSC survival 0, MPTP block 1 and Granule exo inh -6.
`CC(C)CN(C(=O)c1ccc(N2CCCC2=O)cc1)c1c(N)n(Cc2ccccc2)c(=O)[nH]c1=O` gave hiPSC survival 5, MPTP block -2, Apaf1 inhib 7, Granule exo inh -3, UBC13 polyUb -14 and MIN6 prolif 5.
`CC(NC(=O)c1ccccc1Br)c1nnc(SCC(=O)NC2=NCCS2)n1C` (configuration not stated) gave hiPSC survival -1, MPTP block 0, Apaf1 inhib -1, Granule exo inh -7, UBC13 polyUb 4 and MIN6 prolif 0.
`C#CCOCCOCCOCCNc1nc(N2CCN(C(=O)[C@H](CCCCN)n3cc([C@@H](N)C(C)CC)nn3)CC2)nc(N2CCN(C(=O)[C@H](Cc3cc4ccccc4[nH]3)n3cc([C@@H](N)C(C)CC)nn3)CC2)n1` (some centres not stated) gave hiPSC survival 0, MPTP block -5, Apaf1 inhib 53*, Granule exo inh 3, UBC13 polyUb 111*, MIN6 prolif 1, Casp3 UBC13 ctr -2, UBC13 conf 114*, Apaf-1 inh conf 4 and Rh110 quench -7.
For CC[C@@H](C)[C@@H]1CN([C@@H](C)CN2CCC[C@H]2CN2C(N)=NC[C@H]2CC(C)C)C(=N)N1CCc1ccc(Cl)c(Cl)c1 the results were hiPSC survival 1, MPTP block 1, Apaf1 inhib 52*, Granule exo inh -3, UBC13 polyUb 69*, MIN6 prolif -1, Casp3 UBC13 ctr 0, UBC13 conf 70*, Apaf-1 inh conf 2 and Rh110 quench 3.
`C#CCOCCOCCOCCNc1nc(N2CCN(C(=O)[C@H]([C@@H](C)CC)n3cc([C@@H](N)CC(C)C)nn3)CC2)nc(N2CCN(C(=O)[C@H](Cc3cc4ccccc4[nH]3)n3cc([C@@H](N)Cc4ccc(O)cc4)nn3)CC2)n1` gave Apaf1 inhib 56*, UBC13 polyUb 74*, MIN6 prolif -4, Casp3 UBC13 ctr 2, UBC13 conf 66*, Apaf-1 inh conf 7 and Rh110 quench -1.
